Compound activity from PubChem BioAssay.
FLuc stim CS: FLuc activators, initial screening, artefact control for FLuc-dependent activation tests, biochemical, ATPlite luminescence; Luciferin 4-monooxygenase (Photinus pyralis), P08659; 200,000 tested, under 10 active; activation factor at 10 µM; ATPlite luciferase biochemical, 10 min; 0 = ATP-free wells, 1 = DMSO control;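 active = luciferase activation factor, scaled between plate controls, of at least 2 with compound at 10 µM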
Target sequence (P08659 whole entry, looked up): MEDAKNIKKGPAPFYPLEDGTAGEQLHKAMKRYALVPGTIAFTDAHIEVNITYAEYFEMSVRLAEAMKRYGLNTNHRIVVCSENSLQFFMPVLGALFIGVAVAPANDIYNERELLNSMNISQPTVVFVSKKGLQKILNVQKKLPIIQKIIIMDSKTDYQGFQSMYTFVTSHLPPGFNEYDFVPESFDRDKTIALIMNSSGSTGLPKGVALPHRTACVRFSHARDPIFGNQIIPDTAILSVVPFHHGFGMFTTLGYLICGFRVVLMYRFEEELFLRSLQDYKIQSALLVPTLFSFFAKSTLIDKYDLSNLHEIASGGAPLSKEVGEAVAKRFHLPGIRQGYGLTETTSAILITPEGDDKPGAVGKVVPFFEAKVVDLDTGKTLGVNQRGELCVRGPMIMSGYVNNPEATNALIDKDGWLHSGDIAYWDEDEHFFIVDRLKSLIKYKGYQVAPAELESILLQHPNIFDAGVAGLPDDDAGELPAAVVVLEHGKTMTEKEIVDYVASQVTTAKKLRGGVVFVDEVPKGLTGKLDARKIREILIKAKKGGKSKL
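System: Luciferase/luciferin detection reagent, cell-free biochemical luciferase assay | Medium: PBS buffer for ATP | Dosing: Test compounds dosed from 2 mM stocks in 100% DMSO | Timing: 10 min at ambient temperature | Signal: Luminescence measurement of luciferase light output | Evaluation: Luciferase activation, seen as luminescence increase over controls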
Pf gamet viab: late stage P. falciparum gametocyte viability inhibitors, primary screen, ATP luminescence, HTS | P. falciparum stage V gametocytes, 24 h | inhibition, % at 10.9 µM | 0.065% of 150,000 active | AID 743093, 2013;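 active = inhibition above the mean plus 3 SD of compounds within the control limits, set per campaign, cut at about 38% in these data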;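 note: 0% = DMSO wells and 100% = medium only without gametocytes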
STAT1 act: STAT1 signaling activators, primary screen, cell-based, HTS, luciferase reporter; 2.6% of 200,000 active; activation (% of control), % at 5.5 µM; AID 932, 2007; NIH 3T3 STAT1-luciferase reporter, IFN-gamma, luminescence; 100% = IFN-gamma alone, no compound;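 active = activation above the screen-wide mean activation plus 3 SD, cut at about 130% in these data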;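 note: raw ratio to IFN-gamma control signal so 100% means no change and 0% no light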
NF-kB neuron act: activators of NF-kB expression in neurons, primary screen, cell-based, HTS; human neuronal cells, NF-kB reporter expression; stronger effect = higher value; fold change at 12.5 µM; 1.6% of 190,000 active; AID 1239, 2008; in the data active = fold change above about 3.3
FLuc inh counter: firefly luciferase enzyme inhibitors, primary screen, artefact control for luciferase-based inhibitor screens, biochemical, luminescence, ATPLite; Luciferin 4-monooxygenase (Photinus pyralis), P08659; 10 min; inhibition, % at 10 µM; 1.5% of 200,000 active;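 active = inhibition above about 50% when tested at 10 µM, limit read from the data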
APP 5'UTR act: activators of APP 5'UTR luciferase reporter, primary screen, SH-SY5Y cells; SH-SY5Y APP 5'UTR luciferase reporter, luminescence; zero percent = DMSO vehicle wells; activation, % at 2 µM; AID 1276, 2008; 1% of 190,000 active;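 active = activation above a set limit, based on mean plus 3 SD of controls, cut at about 140% in these data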
STAT1 activ conf: STAT1 signaling activators, confirmation, cell-based, HTS, luciferase reporter; shares compounds with STAT1 act; AID 1262, 2008; 97% of 1,200 active; NIH 3T3 STAT1-luciferase reporter, IFN-gamma potentiation, luminescence; 100% = IFN-gamma EC80 alone, no compound; activation (% of control), % at 5.7 µM;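 active = activation above a set limit carried over from the earlier primary STAT1 screen, cut at about 140% in these data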;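 note: simple ratio to median IFN-gamma plus DMSO wells so 0% means no light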
NFkB act STAT1ct: NF-kB reporter activators, TNF-alpha stimulated, counter-screen for STAT1 activator project, cell-based, HEK293T, luciferase luminescence; shares compounds with STAT1 act; 100% = TNF-alpha with vehicle only; activation (% of control), % at 5.7 µM; 43% of 1,200 active; AID 1306, 2008;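 active = activation above the mean of solvent-only control wells plus 3 SD, set per campaign, cut at about 130% in these data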;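 note: TNF-alpha given at a submaximal dose yielding about 80% of full reporter signal; values are well signal over median control so 100% means no change and 0% no light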
STAT3 act 2: STAT3 reporter activation by STAT1 hits, confirmation, counter-screen for STAT1 activator project, U3A cells, luciferase, luminescence; 46% of 1,200 active; AID 1316, 2008; IL-6; cells lack STAT1; 100 = IL-6 alone, no compound effect; activation (% of control), % at 5.7 µM; shares compounds with STAT1 act;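 active = activation above the solvent-only control well mean plus 3 SD, set per plate batch, cut at about 110% in these data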;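 note: 0% = no luminescence and 100% = median IL-6 plus DMSO wells; higher means more STAT3 reporter activation so hits are non-selective activators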
The depositor's hits bear a star; / = not tested or not shown. Sampled rows, rich in hits. Any-hit rate of the full collection: about 3.5%.

SMILES	FLuc stim CS	Pf gamet viab	STAT1 act	NF-kB neuron act	FLuc inh counter	APP 5'UTR act	STAT1 activ conf	NFkB act STAT1ct	STAT3 act 2
Cc1[nH]n(-c2ccccc2)c(=O)c1N=Nc1ccc(Cl)cc1	/	12	/	/	/	/	/	/	/
CCC(C)n1c(SCC(=O)Nc2cc(C(C)(C)C)nn2-c2ccccc2)nc2ccccc2c1=O (stereo unspecified)	1	15	99	0.46	-4	10	/	/	/
O=C(c1ccc2c(c1)OCO2)N1CCN(c2ccccc2)CC1	1	-2	98	1.2	1	17	/	/	/
Cc1ccc(-n2ncc(Br)c(Br)c2=O)cc1	0.9	/	114	0.15	8	-95	/	/	/
Cc1ccc(S(=O)(=O)c2c(C)cc(C)nc2N2CCCCC2)cc1	1	-19	94	1.5	-2	-5	/	/	/
Clc1ccc(Br)cc1-c1nc(-c2cccnc2)no1	/	/	105	/	/	10	/	/	/
O=C(c1ccc(F)cc1)c1cnc(Nc2ccccc2)s1	0.4	/	153*	2.4	62*	126	203*	135*	124*
O=C(NC1=NCCS1)c1sc2cc(F)ccc2c1Cl	0.5	/	172*	4.8*	47	86	209*	131	150*
Nc1nc(CN2CCN(c3ccccc3F)CC2)nc(N2CCCc3ccccc32)n1	1	0	102	1	-3	11	/	/	/
COc1ccc(C(=O)NCC(=O)OCC(=O)Nc2sccc2C#N)cc1OC	1	12	107	1.1	0	15	/	/	/
c1ccc(-n2cnc3cc(NCc4cccs4)ccc32)cc1	0.8	-3	169*	0.72	22	205*	249*	133*	106
COc1ccc(CCN(C)C(=O)CCc2nnc(-c3ccccc3)o2)cc1OC	1	-5	159*	4.1*	2	81	166*	122	116*
C=C(C)CN1CCN(S(=O)(=O)c2ccc(C)c(N(C)S(=O)(=O)c3ccc(C)cc3)c2C)CC1	1	-12	91	1.1	-2	15	/	/	/
c1ccc2c(c1)cnc1ccccc12	/	-9	/	/	/	/	/	/	/
CCOc1ccc(C=O)cc1CN1CCCCC1	1	11	101	1.2	-5	-8	/	/	/
Cc1ccc(Nc2nc(C3CC3)cs2)cc1	0.3	/	151*	8.8*	69*	239*	228*	117	94
COc1ccc(C2C(C#N)=C(C)NC(C)=C2C(=O)OC(C)C)c(OC)c1 (stereo unspecified)	1.1	8	102	1.1	-8	-10	/	/	/
c1csc(C2=NNC(=NC3CCCCC3)SC2)c1	0.3	-1	155*	2.5	74*	137*	168*	119	109
CC(C)CNC(=O)c1ccccc1NC(=O)Nc1ccccc1	1	-9	100	0.98	5	1	/	/	/
N#C/C(=N\Nc1ccc(Cl)cc1)C(=N)N1CCCCC1	0.6	-25	223*	7.4*	35	190*	316*	149*	118*
N#C/C(=C\c1ccc(N2CCOCC2)o1)c1nc2ccccc2[nH]1	0.2	-6	160*	2.6	85*	156*	255*	113	90
Cc1cc2cc(CCNC(=O)c3cccs3)c(=O)[nH]c2cc1C	1.1	/	151*	2	-9	98	176*	131	96
Cc1ccc2cc(CCNC(=O)c3ccco3)c(=O)[nH]c2c1C	1	/	156*	3.9*	4	129	201*	138*	121*
c1ccc(SCc2cc(-c3ccccc3)no2)cc1	1	-43	162*	2.1	4	116	175*	127	102
c1ccc2c(c1)oc1c(Nc3ccc4c(c3)OCO4)ncnc12	0.9	/	158*	2.2	7	80	202*	142*	110
SMILES	FLuc stim CS	Pf gamet viab	STAT1 act	NF-kB neuron act	FLuc inh counter	APP 5'UTR act	STAT1 activ conf	NFkB act STAT1ct	STAT3 act 2
O=C(NCc1ccccn1)c1cc(-c2ccc(-c3ccccc3)cc2)nc2ccccc12	0.1	5	156*	1.9	88*	107	199*	107	148*
Cc1cccc(OCCCOc2cccc3cccnc23)c1C	1	7	104	1.4	-1	14	/	/	/
CC1=CC(=C2C(=O)c3ccccc3C2=O)C=C(C)N1Cc1ccco1	0.6	9	165*	4.6*	38	128	178*	134*	109
Brc1ccc2nc(-c3c[nH]c4ccccc34)cn2c1	0.4	-14	194*	1	58*	213*	287*	143*	113*
COc1ccc(-c2cc(-c3ccc(OC)cc3)[nH]n2)cc1	1	-16	151*	1.4	4	53	162*	123	94
O=C(Nc1ccc2c(c1)OCO2)c1cc(-c2ccncc2)nc2ccccc12	1	0	102	1.3	4	14	/	/	/
Cc1ccccc1/C=C1\CCCc2ccccc2C1=O	0.4	/	158*	5.7*	61*	116	195*	137*	110
CCCC(=O)Nc1nc(-c2ccc3c(c2)OCCO3)cs1	0.9	/	158*	4.5*	7	141*	181*	143*	104
O=C1C(=O)N(CCN2CCOCC2)C(c2ccccn2)/C1=C(/O)c1ccc(F)cc1 (stereo unspecified)	1.1	/	106	1.3	-10	-4	/	/	/
O=c1c2ccccc2cnn1-c1ccc(Br)cc1	0.5	-2	152*	6.4*	48	124	214*	142*	141*
CC(C)[C@H](NC(N)=O)C(=O)Nc1ccc(OCc2ccccc2)cc1	1	-3	111	1.2	-2	-5	/	/	/
O=C(N=Nc1c(O)n(Cc2ccccc2)c2ccccc12)c1ccc(O)cc1	0.5	-38	161*	2.5	51*	153*	217*	111	118*
CCOC(=O)c1cnc2c(-c3ccccc3)cnn2c1N	0.3	/	186*	7.4*	75*	124	246*	119	99
CO/C=C\C=C/c1nnn(-c2ccc(Cl)cc2)n1	1	-4	97	1.2	1	2	/	/	/
O=C(O)CC1NC(=O)N(c2ccc(Cl)cc2)C1=O (stereo unspecified)	1.1	/	90	1	-5	-9	/	/	/
